ChEMBL document CHEMBL1955824, “Indeno[1,2-b]indole derivatives as a novel class of potent human protein kinase CK2 inhibitors” (Bioorg Med Chem, 2012)

Columns and labels:
[1] = target: Casein kinase II alpha/beta (Homo sapiens) (UniProt P67870+P68400); test: Inhibition of human CSNK2A1/2B expressed in Escherichia coli BL21(DE3) using RRRDDDSDDD as substrate at 10 uM after 15 mins by scintillation counting
Method in brief: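 Holoenzyme from CSNK2A1 and CSNK2B subunits expressed separately in E. coli, extracts combined, column-purified. Enzyme preincubated with inhibitor in DMSO in Tris pH 7.5 kinase buffer. Final ATP 60 µM, peptide 114 µM. Incubated 37 °C for 15 min, spotted on P81 paper, washed with phosphoric acid and ethanol, then counted. Controls: DMSO (0%), no CK2 (100%).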

[2] = Inhibition of rat liver casein kinase-2 preincubated for 5 mins prior ATP addition measured after 40 mins
[3] = Inhibition of calf thymus casein kinase-2 using casein as substrate after 15 mins by liquid scintillation counting; set-up: species or system Bos taurus
[4] = Inhibition of casein kinase-2
Method in brief: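 Recombinant human CK2 holoenzyme (CSNK2A1 and CSNK2B expressed separately in E. coli, extracts combined and purified), preincubated with compound in DMSO in kinase buffer pH 7.5. 37 °C, 15 min, P81 paper, scintillation counting. IC50 from dose–response over 0.01–30 µM, at least triplicate independent experiments.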

[5] = target: Casein kinase II alpha/beta (Homo sapiens, UniProt P68400); test: Inhibition of human CSNK2A1/2B expressed in Escherichia coli BL21(DE3) using RRRDDDSDDD as substrate after 15 mins by scintillation counting
[6] = target: Vascular endothelial growth factor receptor 2 (Homo sapiens, UniProt P35968); test: Inhibition of human recombinant VEGF-R2 expressed in Sf9 cells using poly(E,Y)4:1 as substrate after 80 mins by scintillation counting
Method in brief: (§1)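 Commercial radiometric panel of His-tagged or GST-fused human kinases expressed in Sf9 cells, affinity-purified. Inhibitor added in 10% DMSO. Ten concentrations tested in singlicate; IC50 taken from dose–response curves.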

Aurora kinase A = Aurora kinase A (Homo sapiens, UniProt O14965); test: Inhibition of human recombinant aurora-A expressed in Sf9 cells using tetra(LRRWSLG) as substrate after 80 mins by scintillation counting; method in brief: as §1
[7] = target: RAC-alpha serine/threonine-protein kinase (Homo sapiens, UniProt P31749); test: Inhibition of human recombinant AKT1 expressed in Sf9 cells using GSK3(14-27) as substrate after 80 mins by scintillation counting; method in brief: as §1
[8] = target: Proto-oncogene tyrosine-protein kinase Src (Homo sapiens, UniProt P12931); test: Inhibition of human recombinant SRC expressed in Sf9 cells using poly(E,Y)4:1 as substrate after 80 mins by scintillation counting; method in brief: as §1
Aurora kinase B = Aurora kinase B (Homo sapiens, UniProt Q96GD4); test: Inhibition of human recombinant aurora-B expressed in Sf9 cells using tetra(LRRWSLG) as substrate after 80 mins by scintillation counting; method in brief: as §1
[9] = target: Serine/threonine-protein kinase PLK4 (Homo sapiens, UniProt O00444); test: Inhibition of human recombinant SAK expressed in Sf9 cells using p38alpha-KRKR as substrate after 80 mins by scintillation counting; method in brief: as §1
Insulin receptor = Insulin receptor (Homo sapiens, UniProt P06213); test: Inhibition of human recombinant INS-R expressed in Sf9 cells using poly(A,E,K,Y)6:2:5:1 as substrate after 80 mins by scintillation counting; method in brief: as §1
[10] = target: Receptor tyrosine-protein kinase erbB-2 (Homo sapiens, UniProt P04626); test: Inhibition of human recombinant ERBB2 expressed in Sf9 cells using poly(E,Y)4:1 as substrate after 80 mins by scintillation counting; method in brief: as §1
[11] = target: Insulin-like growth factor 1 receptor (Homo sapiens, UniProt P08069); test: Inhibition of human recombinant IGF1R expressed in Sf9 cells using poly(E,Y)4:1 as substrate after 80 mins by scintillation counting; method in brief: as §1
[12] = target: NUAK family SNF1-like kinase 1 (Homo sapiens, UniProt O60285); test: Inhibition of human recombinant ARK5 expressed in Sf9 cells assessed as autophosphorylation after 80 mins by scintillation counting; method in brief: as §1
[13] = target: Serine/threonine-protein kinase PLK1 (Homo sapiens, UniProt P53350); test: Inhibition of human recombinant PLK1 expressed in Sf9 cells using casein as substrate after 80 mins by scintillation counting; method in brief: as §1
[14] = target: Cyclin-dependent kinase 4/cyclin D1 (Homo sapiens, UniProt P11802); test: Inhibition of human recombinant CDK4/CyclinD1 expressed in Sf9 cells using RB-CTF as substrate after 80 mins by scintillation counting; method in brief: as §1
Focal adhesion kinase 1 = Focal adhesion kinase 1 (Homo sapiens, UniProt Q05397); test: Inhibition of human recombinant FAK expressed in Sf9 cells using poly(E,Y)4:1 as substrate after 80 mins by scintillation counting; method in brief: as §1
Angiopoietin-1 receptor = Angiopoietin-1 receptor (Homo sapiens, UniProt Q02763); test: Inhibition of human recombinant TIE2 expressed in Sf9 cells using poly(E,Y)4:1 as substrate after 80 mins by scintillation counting; method in brief: as §1
[15] = Growth inhibition of human KYSE-70 cells at 20 uM after 96 hrs by crystal violet staining; assay type: functional; details: KYSE-70, 96 h, read-out: GI
Method in brief: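 KYSE-70 esophageal cancer cells grown in RPMI 1640 with 10% FCS, penicillin G and streptomycin. Cells exposed 96 h to compounds dissolved in DMF (final solvent 0.1%). Fixed 20 min in 1% glutaraldehyde, stained 30 min with 0.02% crystal violet, washed 30 min in water. Bound dye dissolved in ethanol/water 7:3, absorbance read at 570 nm.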

[16] = target: Hepatocyte growth factor receptor (Homo sapiens, UniProt P08581); test: Inhibition of human recombinant MET expressed in Sf9 cells using poly(A,E,K,Y)6:2:5:1 as substrate after 80 mins by scintillation counting; method in brief: as §1
[17] = target: Vascular endothelial growth factor receptor 3 (Homo sapiens, UniProt P35916); test: Inhibition of human recombinant VEGF-R3 expressed in Sf9 cells using poly(E,Y)4:1 as substrate after 80 mins by scintillation counting; method in brief: as §1
[18] = target: Cyclin-dependent kinase 2/cyclin A (Homo sapiens, UniProt P24941); test: Inhibition of human recombinant CDK2/CyclinA expressed in Sf9 cells using histone H1 as substrate after 80 mins by scintillation counting; method in brief: as §1
Ephrin type-B receptor 4 = Ephrin type-B receptor 4 (Homo sapiens, UniProt P54760); test: Inhibition of human recombinant EPHB4 expressed in Sf9 cells using poly(E,Y)4:1 as substrate after 80 mins by scintillation counting; method in brief: as §1
[19] = target: Serine/threonine-protein kinase B-raf (Homo sapiens, UniProt P15056); test: Inhibition of human recombinant B-RAF expressed in Sf9 cells using MEK1 KM as substrate after 80 mins by scintillation counting; method in brief: as §1
[20] = target: Mitogen-activated protein kinase kinase kinase 8 (Homo sapiens, UniProt P41279); test: Inhibition of human recombinant COT expressed in Sf9 cells assessed as autophosphorylation after 80 mins by scintillation counting; method in brief: as §1

Sequence of Casein kinase II alpha/beta (Homo sapiens) (P67870 2-215 limits assumed): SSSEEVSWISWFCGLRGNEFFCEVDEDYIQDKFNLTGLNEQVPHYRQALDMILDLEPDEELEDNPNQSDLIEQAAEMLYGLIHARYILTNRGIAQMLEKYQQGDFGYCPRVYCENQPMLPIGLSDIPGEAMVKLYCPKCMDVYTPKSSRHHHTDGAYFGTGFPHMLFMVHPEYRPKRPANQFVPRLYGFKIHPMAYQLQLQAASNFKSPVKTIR
Sequence of Casein kinase II alpha/beta (Homo sapiens) (P68400 whole entry partner): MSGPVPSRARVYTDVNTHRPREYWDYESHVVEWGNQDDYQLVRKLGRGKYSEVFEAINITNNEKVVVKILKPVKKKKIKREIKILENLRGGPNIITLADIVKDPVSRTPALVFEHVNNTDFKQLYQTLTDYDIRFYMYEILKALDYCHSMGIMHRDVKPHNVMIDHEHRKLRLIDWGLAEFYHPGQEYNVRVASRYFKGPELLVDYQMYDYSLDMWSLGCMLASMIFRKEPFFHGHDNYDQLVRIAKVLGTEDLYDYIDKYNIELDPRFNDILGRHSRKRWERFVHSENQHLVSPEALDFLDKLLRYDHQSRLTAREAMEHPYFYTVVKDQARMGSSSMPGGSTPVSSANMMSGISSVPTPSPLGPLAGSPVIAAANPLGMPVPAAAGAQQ
Sequence of RAC-alpha serine/threonine-protein kinase (P31749 whole entry): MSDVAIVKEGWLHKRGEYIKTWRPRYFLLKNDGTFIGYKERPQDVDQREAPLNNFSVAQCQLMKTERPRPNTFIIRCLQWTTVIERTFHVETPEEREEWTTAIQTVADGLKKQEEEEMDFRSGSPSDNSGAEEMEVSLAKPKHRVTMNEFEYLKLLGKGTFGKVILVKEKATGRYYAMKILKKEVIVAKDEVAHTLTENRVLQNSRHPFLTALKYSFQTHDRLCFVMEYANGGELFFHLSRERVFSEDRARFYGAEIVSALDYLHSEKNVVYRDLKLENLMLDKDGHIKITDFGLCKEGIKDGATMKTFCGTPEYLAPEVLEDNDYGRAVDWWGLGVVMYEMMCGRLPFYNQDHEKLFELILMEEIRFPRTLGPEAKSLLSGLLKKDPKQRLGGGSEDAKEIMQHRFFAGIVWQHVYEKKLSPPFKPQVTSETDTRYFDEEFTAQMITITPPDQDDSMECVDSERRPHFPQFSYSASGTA
Sequence of Receptor tyrosine-protein kinase erbB-2 (P04626 whole entry): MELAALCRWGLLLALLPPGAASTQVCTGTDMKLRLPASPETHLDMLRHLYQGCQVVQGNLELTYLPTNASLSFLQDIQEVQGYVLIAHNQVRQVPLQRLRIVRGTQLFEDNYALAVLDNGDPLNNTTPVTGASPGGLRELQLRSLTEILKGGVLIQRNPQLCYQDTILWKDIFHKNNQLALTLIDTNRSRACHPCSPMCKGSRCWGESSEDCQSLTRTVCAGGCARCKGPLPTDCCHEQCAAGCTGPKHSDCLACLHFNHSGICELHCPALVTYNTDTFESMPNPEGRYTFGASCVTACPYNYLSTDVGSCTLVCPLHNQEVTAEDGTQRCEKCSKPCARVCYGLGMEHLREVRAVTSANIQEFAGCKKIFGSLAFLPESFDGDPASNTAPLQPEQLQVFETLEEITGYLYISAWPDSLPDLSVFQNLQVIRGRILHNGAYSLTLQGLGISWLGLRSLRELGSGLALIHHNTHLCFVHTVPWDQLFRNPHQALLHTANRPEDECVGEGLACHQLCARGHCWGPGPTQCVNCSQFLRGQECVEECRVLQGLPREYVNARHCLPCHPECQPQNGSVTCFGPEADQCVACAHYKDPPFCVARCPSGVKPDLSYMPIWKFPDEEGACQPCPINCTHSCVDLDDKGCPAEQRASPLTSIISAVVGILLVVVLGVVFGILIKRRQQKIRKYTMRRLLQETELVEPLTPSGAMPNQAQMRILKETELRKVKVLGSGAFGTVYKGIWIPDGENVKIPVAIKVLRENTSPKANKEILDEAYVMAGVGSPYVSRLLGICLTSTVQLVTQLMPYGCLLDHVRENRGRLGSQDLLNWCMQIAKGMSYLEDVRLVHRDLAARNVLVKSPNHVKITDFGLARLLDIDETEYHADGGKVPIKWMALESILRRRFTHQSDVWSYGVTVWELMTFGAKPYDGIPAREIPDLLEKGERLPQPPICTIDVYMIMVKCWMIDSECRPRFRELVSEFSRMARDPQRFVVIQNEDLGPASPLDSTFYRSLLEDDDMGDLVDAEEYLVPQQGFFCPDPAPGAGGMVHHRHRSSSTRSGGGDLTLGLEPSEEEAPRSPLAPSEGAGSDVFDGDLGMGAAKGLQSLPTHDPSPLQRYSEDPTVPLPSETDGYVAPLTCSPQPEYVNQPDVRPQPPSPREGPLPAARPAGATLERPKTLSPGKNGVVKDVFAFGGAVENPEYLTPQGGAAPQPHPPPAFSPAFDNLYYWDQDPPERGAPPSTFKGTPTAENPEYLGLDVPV
Sequence of Vascular endothelial growth factor receptor 2 (P35968 whole entry, the tested form may be a part): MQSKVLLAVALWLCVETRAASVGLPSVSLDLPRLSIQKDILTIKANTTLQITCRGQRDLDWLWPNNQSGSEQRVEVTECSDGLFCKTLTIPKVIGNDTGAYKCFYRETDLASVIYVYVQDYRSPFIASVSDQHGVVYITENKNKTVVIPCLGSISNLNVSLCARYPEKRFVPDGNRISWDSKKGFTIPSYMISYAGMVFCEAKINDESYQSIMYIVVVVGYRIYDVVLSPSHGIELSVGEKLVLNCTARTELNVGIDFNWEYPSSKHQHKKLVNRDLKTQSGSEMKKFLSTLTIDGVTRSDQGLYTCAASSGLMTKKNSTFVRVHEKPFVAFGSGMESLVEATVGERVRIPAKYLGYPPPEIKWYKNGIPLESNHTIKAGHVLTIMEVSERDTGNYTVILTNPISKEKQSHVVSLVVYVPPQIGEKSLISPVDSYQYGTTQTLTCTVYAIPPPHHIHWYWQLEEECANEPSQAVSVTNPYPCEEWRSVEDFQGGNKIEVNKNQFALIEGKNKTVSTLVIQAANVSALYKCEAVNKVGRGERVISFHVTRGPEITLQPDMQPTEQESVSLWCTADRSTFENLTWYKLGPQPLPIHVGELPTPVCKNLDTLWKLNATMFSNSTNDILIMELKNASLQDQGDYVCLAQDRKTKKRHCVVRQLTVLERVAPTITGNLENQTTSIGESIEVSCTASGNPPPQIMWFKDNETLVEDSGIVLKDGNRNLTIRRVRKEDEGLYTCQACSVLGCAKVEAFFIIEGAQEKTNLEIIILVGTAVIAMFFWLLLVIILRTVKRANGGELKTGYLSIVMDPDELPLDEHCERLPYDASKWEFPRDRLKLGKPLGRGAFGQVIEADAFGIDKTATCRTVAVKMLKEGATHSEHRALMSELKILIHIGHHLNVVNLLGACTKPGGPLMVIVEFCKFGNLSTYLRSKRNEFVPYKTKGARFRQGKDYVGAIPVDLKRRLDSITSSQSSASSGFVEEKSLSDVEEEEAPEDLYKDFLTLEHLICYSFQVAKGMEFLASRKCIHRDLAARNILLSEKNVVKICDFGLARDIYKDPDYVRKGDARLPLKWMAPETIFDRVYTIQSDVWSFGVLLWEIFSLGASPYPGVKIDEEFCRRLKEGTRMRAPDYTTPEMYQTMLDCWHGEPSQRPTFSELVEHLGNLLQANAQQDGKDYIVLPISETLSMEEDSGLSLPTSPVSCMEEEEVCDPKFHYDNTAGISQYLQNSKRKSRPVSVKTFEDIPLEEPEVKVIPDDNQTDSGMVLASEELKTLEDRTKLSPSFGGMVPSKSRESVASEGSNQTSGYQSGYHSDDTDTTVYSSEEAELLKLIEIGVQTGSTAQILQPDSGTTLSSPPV
Sequence of Serine/threonine-protein kinase PLK1 (P53350 whole entry): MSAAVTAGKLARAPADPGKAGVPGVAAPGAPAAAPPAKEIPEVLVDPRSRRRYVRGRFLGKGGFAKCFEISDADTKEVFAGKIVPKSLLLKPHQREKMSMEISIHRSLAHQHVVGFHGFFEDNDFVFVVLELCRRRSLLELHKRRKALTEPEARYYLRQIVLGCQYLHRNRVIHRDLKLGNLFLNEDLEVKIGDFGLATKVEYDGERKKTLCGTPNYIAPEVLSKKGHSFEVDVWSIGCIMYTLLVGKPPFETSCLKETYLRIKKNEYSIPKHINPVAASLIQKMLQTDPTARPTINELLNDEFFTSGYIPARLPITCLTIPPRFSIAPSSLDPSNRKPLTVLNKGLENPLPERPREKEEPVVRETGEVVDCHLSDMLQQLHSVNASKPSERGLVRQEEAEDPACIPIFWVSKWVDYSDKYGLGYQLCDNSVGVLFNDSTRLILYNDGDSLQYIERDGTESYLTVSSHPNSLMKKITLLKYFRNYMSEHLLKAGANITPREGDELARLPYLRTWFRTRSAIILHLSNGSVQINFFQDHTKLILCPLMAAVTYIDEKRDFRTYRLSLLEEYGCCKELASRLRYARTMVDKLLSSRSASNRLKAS
Sequence of Cyclin-dependent kinase 4/cyclin D1 (P11802 whole entry): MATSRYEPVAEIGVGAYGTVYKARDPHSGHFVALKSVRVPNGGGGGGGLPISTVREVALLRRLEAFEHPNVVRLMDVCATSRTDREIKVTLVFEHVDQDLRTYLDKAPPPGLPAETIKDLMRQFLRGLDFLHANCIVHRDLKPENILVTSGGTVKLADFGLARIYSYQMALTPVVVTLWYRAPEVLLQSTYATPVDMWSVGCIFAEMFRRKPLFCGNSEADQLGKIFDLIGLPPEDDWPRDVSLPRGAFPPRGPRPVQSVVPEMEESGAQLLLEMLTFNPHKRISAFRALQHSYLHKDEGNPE
Sequence of Cyclin-dependent kinase 4/cyclin D1 (P24385 whole entry, further chain): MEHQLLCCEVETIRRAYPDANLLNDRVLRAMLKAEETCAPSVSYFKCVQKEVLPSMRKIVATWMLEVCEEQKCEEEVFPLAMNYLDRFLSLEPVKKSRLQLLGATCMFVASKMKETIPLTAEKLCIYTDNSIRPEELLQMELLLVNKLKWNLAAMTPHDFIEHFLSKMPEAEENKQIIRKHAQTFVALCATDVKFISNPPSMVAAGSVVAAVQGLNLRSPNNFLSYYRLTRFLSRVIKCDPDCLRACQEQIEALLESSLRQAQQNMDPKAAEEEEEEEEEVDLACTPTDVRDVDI

SMILES: O=C1c2ccccc2-c2c1c1c(O)cc(-c3ccccc3)cc1n2Cc1ccccc1
- inhibition [1]: 31%

SMILES: O=C1CCCc2c1c1c(n2CCCc2ccccc2)-c2ccccc2C1=O
- inhibition [1]: 27%

SMILES: O=C1c2ccccc2-c2c1c1c(O)cccc1n2Cc1ccccc1
- inhibition [1]: 25%

SMILES: Cc1cc(O)c2c(c1)C(=O)c1cc(O)cc(O)c1C2=O [EMODIN]
- IC50 [2]: 0.89 µM

SMILES: O=C1CCCc2c1c1c(n2Cc2ccccn2)-c2ccccc2C1=O
- inhibition [1]: 30%

SMILES: Brc1c(Br)c(Br)c2[nH]nnc2c1Br [TETRABROMOBENZOTRIAZOLE]
- IC50 [3]: 1.6 µM

SMILES: OC[C@H]1O[C@@H](n2cnc3cc(Cl)c(Cl)cc32)[C@H](O)[C@@H]1O [DICHLORORIBOBENZIMIDAZOLE]
- IC50 [4]: 15 µM

SMILES: COC(=O)C1C(=O)c2c3c(n(Cc4ccccc4)c2CC1C)-c1ccccc1C3=O (configuration not stated)
- inhibition [1]: 15%

SMILES: CC1CC(=O)c2c3c(n(Cc4ccccc4)c2C1)-c1ccccc1C3=O (racemic)
- inhibition [1]: 11%

SMILES: O=C1CC(c2ccccc2)Cc2c1c1c(n2Cc2ccccc2)-c2ccccc2C1=O (racemic)
- inhibition [1]: 3%

SMILES: CC(c1ccccc1)n1c2c(c3c1-c1ccccc1C3=O)C(=O)CCC2 (configuration not stated)
- inhibition [1]: 66%
- IC50 [5]: 4.66 µM

SMILES: CC(C)n1c2c(c3c1-c1ccccc1C3=O)C(=O)CCC2
- IC50 [6]: > 35 µM
- IC50 (Aurora kinase A): > 35 µM
- IC50 [7]: > 35 µM
- IC50 [8]: > 35 µM
- IC50 (Aurora kinase B): > 35 µM
- IC50 [9]: > 35 µM
- IC50 (Insulin receptor): > 35 µM
- IC50 [10]: > 35 µM
- IC50 [11]: > 35 µM
- IC50 [12]: > 35 µM
- IC50 [13]: > 35 µM
- IC50 [14]: > 35 µM
- IC50 (Focal adhesion kinase 1): > 35 µM
- IC50 (Angiopoietin-1 receptor): > 35 µM
- inhibition of growth at 20 µM [15]: 25%
- IC50 [16]: > 35 µM
- IC50 [17]: > 35 µM
- IC50 [18]: > 35 µM
- IC50 (Ephrin type-B receptor 4): > 35 µM
- IC50 [19]: > 35 µM
- IC50 [20]: > 35 µM

SMILES: COc1ccc(CCn2c3c(c4c2-c2ccccc2C4=O)C(=O)CCC3)cc1OC
- inhibition [1]: 50%

SMILES: O=C1CCCc2c1c1c(n2CCc2ccccc2)-c2ccccc2C1=O
- inhibition [1]: 67%

SMILES: COc1ccc(Cn2c3c(c4c2-c2ccccc2C4=O)C(=O)CCC3)cc1
- inhibition [1]: 41%

SMILES: O=C1CCCc2[nH]c3c(c21)C(=O)c1ccccc1-3
- inhibition [1]: 19%

SMILES: COC(=O)C1C(=O)c2c([nH]c3c2C(=O)c2ccccc2-3)CC1C (configuration not stated)
- inhibition [1]: 28%

SMILES: O=c1oc2c(O)c(O)cc3c(=O)oc4c(O)c(O)cc1c4c23 [ELLAGIC ACID]
- IC50 [6]: 0.79 µM
- IC50 (Aurora kinase A): 2.48 µM
- IC50 [7]: 3.34 µM
- IC50 [8]: 0.8 µM
- IC50 (Aurora kinase B): 2.5 µM
- IC50 [9]: 2.97 µM
- IC50 (Insulin receptor): 0.34 µM
- IC50 [10]: 3.54 µM
- IC50 [11]: 0.25 µM
- IC50 [12]: 0.51 µM
- IC50 [13]: 3.34 µM
- IC50 [14]: 1.09 µM
- IC50 (Focal adhesion kinase 1): 3.11 µM
- IC50 (Angiopoietin-1 receptor): 0.26 µM
- IC50 [16]: 0.58 µM
- IC50 [17]: 1.54 µM
- IC50 [18]: 3.39 µM
- IC50 (Ephrin type-B receptor 4): 1.83 µM
- IC50 [19]: 1.76 µM
- IC50 [20]: 2.37 µM

SMILES: COc1ccc(CCn2c3c(c4c(O)cccc42)C(=O)c2ccccc2-3)cc1OC
- inhibition [1]: 34%

SMILES: O=C1CCCc2c1c1c(n2-c2ccccc2)-c2ccccc2C1=O
- inhibition [1]: 60%

SMILES: O=C1CCCc2c1c1c(n2Cc2ccccc2)-c2ccccc2C1=O
- inhibition [1]: 48%

SMILES: CC1(C)CC(=O)c2c3c(n(Cc4ccccc4)c2C1)-c1ccccc1C3=O
- inhibition [1]: 10%
